# CSC inhib: cancer stem cell inhibition. inhibition, % at 7.5 µM. cancer stem cell-like cells viability, luminescence. 300,000 compounds, 1.1% hits; in the data active means inhibition above about 75%; tested in HMLE shEcad cells
# Mdm2-MdmX inh: inhibitors of human Mdm2/MdmX interaction; O15151+Q00987; SaOS-2 split-luciferase Mdm2/MdmX complementation, luminescence; inhibition, % at 8 µM; 330,000 compounds, 3% hits;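 active means inhibition of at least 50% at 8 µM in the primary screen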
# Target sequence (O15151 whole entry, looked up): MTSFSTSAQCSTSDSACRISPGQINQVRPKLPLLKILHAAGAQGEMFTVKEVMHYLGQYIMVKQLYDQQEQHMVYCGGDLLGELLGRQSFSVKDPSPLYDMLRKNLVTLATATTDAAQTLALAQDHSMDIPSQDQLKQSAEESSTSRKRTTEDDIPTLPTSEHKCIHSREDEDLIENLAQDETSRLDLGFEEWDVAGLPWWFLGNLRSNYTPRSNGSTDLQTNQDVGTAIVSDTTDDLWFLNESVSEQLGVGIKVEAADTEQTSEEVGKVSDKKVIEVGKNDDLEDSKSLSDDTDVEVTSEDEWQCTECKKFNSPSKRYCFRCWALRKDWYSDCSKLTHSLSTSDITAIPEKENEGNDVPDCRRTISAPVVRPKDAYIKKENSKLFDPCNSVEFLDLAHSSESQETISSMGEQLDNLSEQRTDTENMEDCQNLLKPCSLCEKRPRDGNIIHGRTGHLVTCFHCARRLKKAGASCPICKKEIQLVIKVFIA
# Target sequence (Q00987 whole entry, looked up): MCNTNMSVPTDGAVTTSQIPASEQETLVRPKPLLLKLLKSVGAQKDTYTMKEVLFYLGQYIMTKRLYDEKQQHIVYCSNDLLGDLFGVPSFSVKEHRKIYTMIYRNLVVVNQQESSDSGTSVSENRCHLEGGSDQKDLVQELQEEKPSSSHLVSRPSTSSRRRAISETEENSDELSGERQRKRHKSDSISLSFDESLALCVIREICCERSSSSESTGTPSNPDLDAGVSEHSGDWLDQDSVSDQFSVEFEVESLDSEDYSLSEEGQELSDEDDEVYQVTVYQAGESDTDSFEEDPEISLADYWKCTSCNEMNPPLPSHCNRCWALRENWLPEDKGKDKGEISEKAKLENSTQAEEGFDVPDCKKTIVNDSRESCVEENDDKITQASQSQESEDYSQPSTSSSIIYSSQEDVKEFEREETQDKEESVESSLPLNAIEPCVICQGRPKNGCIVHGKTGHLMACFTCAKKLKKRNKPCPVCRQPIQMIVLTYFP
# Lmaj promast: Leishmania major promastigote growth inhibition. 200,000 compounds, 9% hits. inhibition, % at 10 µM. Leishmania major promastigotes, resazurin fluorescence viability. AID 1063; in the data active means inhibition above about 50%;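 further: promastigotes grown with compound for 44 hours at 28 °C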
# T cruzi repl: T. cruzi replication inhibition. 300,000 compounds, 1.4% hits. inhibition, % (test concentration not listed). T. cruzi beta-gal in NIH3T3, luminescence, 90 h;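 active means mean inhibition across valid replicates above about 55%, limit read from the data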;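 further: signal also drops with host cell toxicity which is not excluded here; 0% = plate median of DMSO wells and 100% = zero luminescence signal; higher percent means less beta-gal luminescence so fewer parasites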
#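 Test system: β-gal T. cruzi (Tulahuen C4) inside NIH/3T3 cells / Quantity: 5,000 cells/well / Measured by: luminescence from GalScreen with 0.05% NP40, read after 60 min / Medium: DMEM plus 2% FBS / Measure: parasite load inhibition, % / Reagent: Tulahuen C4 trypomastigotes, 5000/well / Schedule: co-culture of at least 90 h after 3 h attachment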
# Beta cell apopt: blocks beta cell apoptosis | INS-1E cytokine-induced death, ATP luminescence, 48 h; percent of positive-control rescue, neutral wells zero | protection from apoptosis, % (test concentration not listed) | 300,000 compounds, 0.8% hits;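 active means Every replicate reaches about 75%, or at least half do and their mean reaches it too, limit read from the data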;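 further: 0% = cytokine-treated negative control wells and 100% = positive control rescue; higher means more ATP so stronger rescue from cytokine killing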
# SKKanGAS inh: inhibitors of SKKanGAS S. pyogenes growth in kanamycin (SK-promoter or general growth effect); BacTiter-Glo, 6 h; AID 1662; 300,000 compounds, 1.3% hits; inhibition, % at 7.5 µM;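 active means mean replicate score, as percent of positive control median, at least 50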;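 further: strain carries kanamycin resistance gene driven by streptokinase promoter and grows in 40 µg/ml kanamycin; loss of luminescence reflects streptokinase promoter inhibition or plain growth inhibition; 0% = median of DMSO wells and 100% = positive control at its reference dose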
# Mdm2-MdmX conf: confirmation of human Mdm2/MdmX interaction inhibitors | shares compounds with Mdm2-MdmX inh | Mdm2-MdmX binding, luminescent assay | inhibition, % at 8 µM | 10,000 compounds, 55% hits | AID 489028; in the data active means inhibition above about 40%
# FLuc counter: full-length luciferase inhibition in Mdm2/MdmX counter-screen | SaOS-2 full-length luciferase counterscreen, luminescence | shares compounds with Mdm2-MdmX inh | inhibition, % at 8 µM | 6,200 compounds, 77% hits;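 active means mean inhibition at 8 µM reaching about 37%, which flags the compound as non-specific, limit read from the data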;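 further: p53-null SaOS-2 cells with luciferase driven by a doxycycline-inducible promoter; compound on cells about two nights before reading with doxycycline added after day one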
# Numbers without * were called inactive; ? = inconclusive; nt = not tested or not shown. Shown are actives, neighbours in structure and some others; about 9.4% of the full set was active somewhere.
SMILES,CSC inhib,Mdm2-MdmX inh,Lmaj promast,T cruzi repl,Beta cell apopt,SKKanGAS inh,Mdm2-MdmX conf,FLuc counter
CN(Cc1ccccc1)c1ncnc2ccc(Br)cc12,-7,57*,13,-4,-6,12,49*,39*
COC(=O)c1nn(-c2ccc(Oc3ccccc3)cc2)c(=O)cc1O,nt,1,-5,-5,-4,3,nt,nt
Cc1ccccc1C(=O)Nc1cc(NC(=O)c2ccccc2C)cc(C(=O)O)c1,-7,4,nt,-3,-1,2,nt,nt
COC(=O)Nc1nc2ccc(C(=O)c3cccs3)cc2[nH]1,55,53*,nt,-9,nt,11,57*,126*
O=C(CCCn1c(=S)[nH]c2cc3c(cc2c1=O)OCO3)NCc1cccc(Cl)c1,-11,8,nt,3,2,38,nt,nt
O=C(N/N=C/C(Br)=C/c1ccccc1)c1ccncc1,26,38,nt,-7,nt,-7,nt,nt
Cc1nc(N2CCN(c3ccccc3O)CC2)c2c(-c3ccccc3)csc2n1,46,52*,nt,-6,-9,?,55*,59*
CC(=O)N1CCC2(CC1)C/C(=N\NC(=S)Nc1ccc(C)cc1)c1cc(O)ccc1O2,17,75*,0,7,6,9,40*,93*
Cc1cc(C)nc(NC(=O)c2ccc(Cl)c([N+](=O)[O-])c2)n1,-7,-6,nt,-11,-2,1,nt,nt
COc1ccc(/C=C/c2ccc3cccc(O)c3n2)c(OC)c1OC,73,100*,nt,35,31,105*,18,nt
COCCn1c(SC(C)C(=O)Nc2ncc(Cl)cc2Cl)nc2ccccc21 (stereo not given),22,67*,3,3,-1,-1,50*,58*
CN1CCN(CCOC2Cc3ccccc3Sc3ccc(Cl)cc32)CC1 (stereo not given),-6,60*,66*,39,-2,-3,27,nt
Cc1cc(-c2c(C)[nH]n(-c3ccccc3)c2=O)n(-c2ccccc2)n1,-1,19,-7,-10,4,0,nt,nt
Cc1cc(C(=O)Nc2nc(-c3ccccn3)cs2)ccc1[N+](=O)[O-],-4,63*,100*,80*,3,91*,64*,40*
CCOC(=O)c1cnc(SCC(=O)Nc2cc(C(F)(F)F)ccc2N2CCOCC2)nc1N,0,55*,-1,7,4,6,-4,nt
Cc1ccc(S(=O)(=O)CC(=O)Nc2ncc([N+](=O)[O-])s2)cc1,5,6,nt,-6,1,9,nt,nt
Cc1ccc(Nc2nnc(SCc3nc4ccccc4c(=O)[nH]3)s2)cc1,-4,66*,3,-11,58,0,40*,17
CCOC(=O)c1c(-c2ccc(OC)cc2)csc1NC(=O)CCN1C(=O)c2ccccc2C1=O,70,10,-1,8,-2,7,nt,nt
C=CCn1cc(CN2CCC(C(=O)Nc3cccc(-c4cccc(F)c4)c3)CC2)c(C)n1,0,51*,nt,11,0,10,31,nt
CC1(C)c2[nH]c3ccccc3c2C[C@@H]2C(=O)N(Cc3ccco3)C(=O)N21,0,-1,nt,-2,-1,12,nt,nt
Cc1cc(C(=O)N/N=C/c2ccc(OCc3ccccc3)cc2)c(C)o1,66,23,-7,9,-3,2,nt,nt
CCOC(=O)C1=C(c2ccccc2)Nc2ncnn2C1c1ccc(O)cc1 (stereo not given),-13,-12,nt,-3,-5,-8,nt,nt
Cc1ccc(S(=O)(=O)Nc2cccc(-c3ccc4nncn4n3)c2)cc1,3,63*,nt,15,12,8,78*,66*
CC(C)n1c(SCC(=O)NC2CC2)nnc1C1CC1,6,3,nt,-3,-2,-4,nt,nt
CC(=O)NC(=S)Nc1ccc(NC(=S)NC(=O)/C=C/c2ccco2)cc1,6,73*,nt,-5,21,83*,65*,35
SMILES,CSC inhib,Mdm2-MdmX inh,Lmaj promast,T cruzi repl,Beta cell apopt,SKKanGAS inh,Mdm2-MdmX conf,FLuc counter
Cc1ccn2c(=O)c(C(=O)NC3CCCCC3C)c(O)nc2c1 (stereo not given),21,67*,nt,15,nt,6,67*,68*
CCOc1ccc(NC(=O)/C(C=Nc2ccccc2)=C(\C)O)cc1,18,9,nt,-8,3,21,nt,nt
Cc1ccc2[nH]c3c(=O)n(CC(=O)N4CC(C)CC(C)C4)ncc3c2c1 (stereo not given),-17,16,nt,5,-1,-2,nt,nt
Clc1ccc(-c2nc(NCCCN3CCOCC3)c3ccccc3n2)cc1,54,37,nt,41,5,3,nt,nt
CN(C)CCCN(C(=O)CCc1ccccc1)c1nc2ccc(Cl)cc2s1,70,50*,87*,51,5,1,35,54*
COc1ccc(NC(=O)c2nc(C)c(C3(C)CC(c4ccccc4)=NO3)s2)cc1 (stereo not given),64,59*,nt,14,45,20,58*,72*
CCN(CC)C(=O)C1CCCN(Cc2ccc(F)c(F)c2)C1 (stereo not given),14,-6,-5,44,-4,-3,nt,nt
Cc1[nH]ccc(=O)c1OC1OC(CO)C(O)C(O)C1O (stereo not given),5,25,-1,12,-5,5,nt,nt
C=CCC[C@H](Cc1ccc(F)cc1)C(=O)OC[C@@H](Cc1c[nH]c2ccccc12)NC(=O)[C@@H](CC=C)CC(=O)N[C@H](CO)Cc1ccccc1,-7,-2,nt,nt,7,nt,nt,nt
Cc1ccc(COc2ccccc2-c2cc(C(=O)N/N=C/c3cccnc3)[nH]n2)cc1,78*,55*,nt,32,4,63*,59*,72*
CN(C)C=Nc1ncc2c3ccccc3n(CCN(C)C)c2c1C#N,7,60*,98*,26,-4,5,62*,22
COc1ccc(-c2coc3cc4oc(=O)c5ccccc5c4cc23)cc1F,nt,75*,1,12,20,-9,55*,58*
COc1ccccc1/C=N/Nc1cc(C)nc2ccc(C)cc12,57,-38,nt,4,-1,0,nt,nt
C=C(C)COc1ccc(-c2ncnc(C(F)(F)F)c2-c2ccc(OC)cc2)c(O)c1,24,40,nt,15,17,20,nt,nt
COc1ccc(C(=O)Nc2ccccc2C(=O)N(Cc2ccco2)C(C(N)=O)C(C)C)cc1 (stereo not given),-4,66*,2,-2,-4,10,21,nt
O=C(Cc1ccc(Cl)cc1)Nc1ccc(Br)cc1,6,-14,-7,5,-3,-3,nt,nt
Cc1cc(NCCOCCO)n2ncc(-c3ccc(Cl)cc3)c2n1,29,61*,3,-53,-13,-6,54*,59*

# Screening data (PubChem)
